The structures appear in SMILES notation. Calls of active or inactive are those of the source. The rule behind the calls is not given here.

The results in this text go back to ChEMBL document CHEMBL1138062 (J Med Chem, 2006).

For test [1], the target named is T1, GABA transporter 4 (Mus musculus) (UniProt P31650).
T1 sequence (whole entry): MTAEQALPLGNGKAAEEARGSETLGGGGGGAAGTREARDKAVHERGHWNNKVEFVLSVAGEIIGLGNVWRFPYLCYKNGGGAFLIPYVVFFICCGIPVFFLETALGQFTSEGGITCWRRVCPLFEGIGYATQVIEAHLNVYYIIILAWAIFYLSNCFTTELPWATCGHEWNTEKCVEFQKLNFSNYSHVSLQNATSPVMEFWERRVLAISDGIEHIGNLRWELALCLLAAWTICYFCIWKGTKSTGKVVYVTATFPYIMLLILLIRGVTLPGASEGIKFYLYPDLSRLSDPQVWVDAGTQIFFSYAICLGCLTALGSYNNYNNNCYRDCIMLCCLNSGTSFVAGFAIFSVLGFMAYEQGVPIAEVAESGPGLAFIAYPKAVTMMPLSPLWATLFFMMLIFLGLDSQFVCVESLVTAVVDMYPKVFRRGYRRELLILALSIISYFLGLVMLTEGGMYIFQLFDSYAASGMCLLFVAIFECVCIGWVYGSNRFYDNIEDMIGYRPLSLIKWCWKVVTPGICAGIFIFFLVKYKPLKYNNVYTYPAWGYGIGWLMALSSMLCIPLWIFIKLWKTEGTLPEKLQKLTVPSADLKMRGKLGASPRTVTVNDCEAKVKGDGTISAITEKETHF
Description: Inhibition of [3H]GABA uptake at mouse GABA transporter4 expressed in HEK293 cells at 1 mM. In kind it is cell-based.

The target of test [2] is T2, GABA transporter 2 (Mus musculus) (UniProt P31651).
T2 sequence (whole entry): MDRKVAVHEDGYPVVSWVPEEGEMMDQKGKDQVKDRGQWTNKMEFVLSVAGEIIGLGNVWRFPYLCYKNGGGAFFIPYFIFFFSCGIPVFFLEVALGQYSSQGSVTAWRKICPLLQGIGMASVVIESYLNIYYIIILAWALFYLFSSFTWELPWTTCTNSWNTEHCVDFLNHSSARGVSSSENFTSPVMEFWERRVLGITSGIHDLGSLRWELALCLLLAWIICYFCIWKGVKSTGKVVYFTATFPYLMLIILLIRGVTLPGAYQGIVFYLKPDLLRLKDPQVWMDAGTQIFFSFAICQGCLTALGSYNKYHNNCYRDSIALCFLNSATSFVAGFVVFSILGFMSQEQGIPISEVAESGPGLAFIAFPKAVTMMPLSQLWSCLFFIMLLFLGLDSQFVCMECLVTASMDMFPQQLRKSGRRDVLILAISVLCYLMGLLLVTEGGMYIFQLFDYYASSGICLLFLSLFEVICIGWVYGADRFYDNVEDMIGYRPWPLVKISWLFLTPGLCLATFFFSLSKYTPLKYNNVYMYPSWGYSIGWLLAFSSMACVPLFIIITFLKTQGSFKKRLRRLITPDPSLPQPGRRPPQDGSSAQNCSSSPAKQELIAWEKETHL
Description: Inhibition of [3H]GABA uptake at mouse GABA transporter2 expressed in HEK293 cells at 1 mM. The test is classed as cell-based.

The nature of test [3]: Agonist activity at GABAA receptor in mouse cerebral cortical neurons assessed as induction of peak current at 3 mM relative to GABA by whole cell patch clamp method. In kind it is functional. In outline: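 Peak currents evoked by 3 mM test agent compared with a close to maximal GABA response (600 µM). Specificity was checked by pretreating cells with gabazine (100 µM) for 15 s, then co-applying gabazine (100 µM) with agonist (3 mM). Values are mean ± SE, N = 3–7.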

For another test, the target named is GABA-B receptor (rat). As to the kind of experiment: Inhibition of [3H]GABA binding in GABAB receptor in rat brain synaptic membranes.
The species entered for a further test is Mus musculus. As to the kind of experiment: Inhibition of isoguvacine-induced current in mouse cerebral cortical neurons expressing GABAA receptor by whole cell patch clamp method. In kind it is functional. In a few lines:
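Test agent applied at a range of concentrations against isoguvacine-evoked currents. Currents normalized to the current induced by 20 µM isoguvacine. Mean ± SE from nine neurons. IC50 estimated by linear regression.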
For orientation: In patch-clamp work, channel activity is measured electrically.

The target of test [4] is GABA-A receptor; anion channel. As to the kind of experiment: Displacement of [3H]muscimol from GABAA receptor in rat brain synaptic membranes. In kind it is cell membranes, Membrane. In a few lines: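 Rat brain membrane preparations used for receptor binding. IC50 and Ki treated as log-normally distributed; mean and SEM calculated on the log scale, with the range given as the antilog of log mean ± SEM.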

In test [5] the target is T3, GABA transporter 3 (Mus musculus) (UniProt P31649).
T3 sequence (whole entry): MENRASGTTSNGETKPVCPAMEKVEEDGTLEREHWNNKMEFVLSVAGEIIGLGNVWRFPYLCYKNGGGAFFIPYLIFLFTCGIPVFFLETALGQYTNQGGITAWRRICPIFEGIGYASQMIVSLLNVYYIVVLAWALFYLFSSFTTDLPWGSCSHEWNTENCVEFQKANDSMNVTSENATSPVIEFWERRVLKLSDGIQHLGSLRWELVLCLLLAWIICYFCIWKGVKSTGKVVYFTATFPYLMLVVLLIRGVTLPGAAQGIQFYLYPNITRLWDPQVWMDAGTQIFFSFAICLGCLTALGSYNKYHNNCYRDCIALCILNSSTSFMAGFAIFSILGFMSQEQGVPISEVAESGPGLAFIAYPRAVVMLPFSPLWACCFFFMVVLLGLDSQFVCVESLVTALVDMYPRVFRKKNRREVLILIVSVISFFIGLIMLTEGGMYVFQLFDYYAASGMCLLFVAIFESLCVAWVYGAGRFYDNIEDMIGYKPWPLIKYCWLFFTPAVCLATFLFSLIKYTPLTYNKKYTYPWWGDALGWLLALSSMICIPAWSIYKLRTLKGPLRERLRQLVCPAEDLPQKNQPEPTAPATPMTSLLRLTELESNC
As to the kind of experiment: Inhibition of [3H]GABA uptake at mouse GABA transporter3 expressed in HEK293 cells at 1 mM. In kind it is cell-based.

Test [6] concerns the target Sodium- and chloride-dependent GABA transporter 1 (Mus musculus) (UniProt P31648). As to the kind of experiment: Inhibition of [3H]GABA uptake at mouse GABA transporter1 expressed in HEK293 cells at 1 mM. In kind it is cell-based.

Consider `NCCCCc1nonc1O`, for which the inhibition entry in test [1], in test [2], in test [5] and in test [6] was “inactive” in each case. Further, the Activity in test [3] was 0.8%. For the same molecule, the IC50 (on GABA-B receptor (rat); in test [4]) was over 100 µM throughout. Moreover, the inhibition entry in the test listed under Mus musculus was “Dose-dependent effect”.

As to `NCCCc1nonc1O`, the inhibition result in test [1], in test [2], in test [5] and in test [6] was “inactive” in each case. Moreover, the Activity in test [3] was found to be 14%. This molecule yielded an IC50 on GABA-B receptor (rat) of 25 µM. For the same molecule, in the test listed under Mus musculus, the inhibition entry is “Dose-dependent effect”. Further, in test [4], the Ki turned out to be 27 µM.

`NCCc1nonc1O`: the inhibition result in test [1], in test [2], in test [5] and in test [6] was “inactive” each time. The Activity in test [3] amounted to 40%. The IC50 on GABA-B receptor (rat) is 2 µM. Moreover, the inhibition entry in the test filed under Mus musculus is “Dose-dependent effect”. This molecule also showed a Ki in test [4] of 13 µM.

A word on the IC50: it is the midpoint of a concentration-inhibition curve. High values mean weaker potency in that assay, low ones greater potency in that assay. The term Ki denotes a measure of affinity in units of concentration, obtained from inhibition or displacement. A low value points to higher affinity.
